Data on 2 molecules can be found in ChEMBL document CHEMBL5252546, “Salutaxel, a Conjugate of Docetaxel and a Muramyl Dipeptide (MDP) Analogue, Acts as Multifunctional Prodrug That Inhibits Tumor Growth and Metastasis” (J Med Chem, 2018).

SMILES strings stand for the structures. pIC50: −log10 of the molar value. The source made the active and inactive calls. The rule behind the calls is not given here.

The nature of data set [1]: Drug concentration in rat brain assessed as docetaxel concentration at 4 mg/kg,iv measured after 24 hrs. As to conditions: in vivo. The class given is ADME, organism-based. The method in brief: (§1)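 Rats received 4 mg/kg iv. Parent drug and released docetaxel were assayed in tissues and plasma from the first sampling at 0.25 h to 24 h. The lower limit of quantitation was 200 ng/g.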

The nature of data set [2]: Cmax in mouse tumor implanted with mouse 4T1 cells at 10 mg/kg,iv measured upto 72 hrs. Further details: time < 72 hrs, dose 10 mg/kg, route iv. The class given is ADME, organism-based, Neoplasm. The method in brief: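 BALB/c mice carried 4T1 cells implanted in the mammary fat pad and received a single iv dose of 10 mg/kg. Parent drug and released docetaxel were assayed in plasma and tumor tissue up to 72 h. Parameters came from noncompartmental analysis, n = 6, mean ± SD.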

The nature of data set [3]: Drug concentration in rat plasma at 4 mg/kg,iv measured after 24 hrs. Format: ADME, organism-based. As to conditions: in vivo. The method in brief:
as §1

The nature of data set [4]: Plasma protein binding in rat plasma incubated for 4 hrs. The class given is ADME, cell-free. As to conditions: read-out: PPB (converted).
Data set [5] can be described thus: Volume of distribution at steady state in male Beagle dog at 4 mg/kg,iv measured upto 24 hrs. The class given is ADME, organism-based, Canis lupus familiaris. Conditions: in vivo, read-out: Vdss.
Data set [6] can be described thus: Volume of distribution at steady state in Beagle dog at 2 mg/kg,iv measured upto 24 hrs. As to conditions: in vivo, read-out: Vdss. The class given is ADME, organism-based, Canis lupus familiaris.
Data set [7] can be described thus: Volume of distribution at steady state in rat at 4 mg/kg,iv measured upto 24 hrs. The class given is ADME, organism-based. Conditions: in vivo, read-out: Vdss.
A short description of data set [8]: Clearance in rat at 8 mg/kg,iv measured upto 24 hrs. Format: ADME, organism-based. Conditions: in vivo. The method in brief: (§2)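 Rats were given a single iv injection at 2, 4 or 8 mg/kg. Plasma parent drug and released docetaxel were followed over time. Cmax, Tmax, AUC, MRT, t1/2, CL and Vss were reported for males, females and all animals combined.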
Data set [9] can be described thus: Half life in Beagle dog at 4 mg/kg,iv measured upto 24 hrs. Conditions: in vivo. The class given is ADME, organism-based, Canis lupus familiaris.
A short description of data set [10]: Half life in male rat at 8 mg/kg,iv measured upto 24 hrs. Format: ADME, organism-based. As to conditions: in vivo.
Data set [11] in a line: MRT (0 to infinity) in male rat at 8 mg/kg,iv measured upto 24 hrs. Format: ADME, organism-based. As to conditions: in vivo.
Data set [12] can be described thus: MRT (0 to infinity) in male rat at 4 mg/kg,iv measured upto 24 hrs. Format: ADME, organism-based. As to conditions: in vivo.
The nature of data set [13]: AUC (0-infinity) in Beagle dog at 4 mg/kg,iv measured upto 24 hrs. The class given is ADME, organism-based, Canis lupus familiaris. Further details: time < 24 hrs, dose 4 mg/kg, route iv. Conditions: in vivo. The method in brief: (§3)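 Single iv dose: rats 2, 4 or 8 mg/kg by intravenous injection; Beagle dogs 1, 2 or 4 mg/kg by intravenous infusion. Plasma concentration–time data were analysed by sex and pooled. Reported parameters: Cmax, Tmax, AUC0−t, AUC0−∞, MRT0−∞, t1/2, CL, Vss, given as mean ± SD.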

Data set [14] in a line: AUC (0-infinity) in female Beagle dog at 1 mg/kg,iv measured upto 24 hrs. As to conditions: in vivo. The class given is ADME, organism-based, Canis lupus familiaris. More on the design: dose 1 mg/kg, time < 24 hrs, route iv. The method in brief:
as §3

Data set [15] can be described thus: AUC (0-infinity) in female rat at 2 mg/kg,iv measured upto 24 hrs. As to conditions: in vivo. The class given is ADME, organism-based. More on the design: time < 24 hrs, dose 2 mg/kg, route iv. In a few lines: as §3
The nature of data set [16]: AUC (0-t) in Beagle dog at 4 mg/kg,iv measured upto 24 hrs. The class given is ADME, organism-based, Canis lupus familiaris. More on the design: dose 4 mg/kg, time < 24 hrs, route iv. Conditions: in vivo. In a few lines: as §3
A short description of data set [17]: AUC (0-t) in female rat at 8 mg/kg,iv measured upto 24 hrs. Format: ADME, organism-based. More on the design: dose 8 mg/kg, time < 24 hrs, route iv. Conditions: in vivo. The method in brief: as §3
The nature of data set [18]: Tmax in Beagle dog at 1 mg/kg,iv measured upto 24 hrs. The class given is ADME, organism-based, Canis lupus familiaris. Conditions: in vivo.
A short description of data set [19]: Tmax in male Beagle dog at 4 mg/kg,iv measured upto 24 hrs. The class given is ADME, organism-based, Canis lupus familiaris. Conditions: in vivo.
Data set [20] can be described thus: Cmax in female rat at 8 mg/kg,iv measured upto 24 hrs. The class given is ADME, organism-based. More on the design: time < 24 hrs, dose 8 mg/kg, route iv. Conditions: in vivo. The method in brief: as §2
The nature of data set [21]: Toxicity in Beagle dog assessed as effect on electrocardiogram index at 1 to 4 mg/kg,iv. The class given is organism-based, Canis lupus familiaris. Conditions: in vivo, dose 1-4 mg/kg.
The nature of data set [22]: Stability in monkey plasma assessed as compound remaining at 40 uM incubated for 6 hrs. As to conditions: rhesus monkey. Format: ADME, cell-free, Macaca mulatta.
The next data set has as its system MDA-MB-468. The data set is described as follows: Antiproliferative activity against human MDA-MB-468 cells assessed inhibition of cell growth incubated for 72 hrs by SRB assay. As to conditions: MDA-MB-468, 72 h. The class given is functional, cell-based.
The subject of another data set is A549. In words: Antiproliferative activity against human A549 cells assessed inhibition of cell growth incubated for 72 hrs by SRB assay. The class given is functional, cell-based. As to conditions: A549, 72 h. In general terms: Sulforhodamine B stains cellular protein and so reports cell mass.
The test system of a further data set is MDA-MB-435. In words: Antiproliferative activity against human MDA-MB-435 cells assessed inhibition of cell growth incubated for 72 hrs by SRB assay. Format: functional, cell-based. As to conditions: MDA-MB-435, 72 h.
A short description of data set [23]: Toxicity in Beagle dog assessed as maximal non-toxic dose at iv administration. As to conditions: in vivo, read-out: MNTD. Format: organism-based, Canis lupus familiaris.
In data set [24] the test system is 4T1. The data set is described as follows: Antitumor activity against mouse 4T1 cells implanted in BALB/c mouse assessed as decrease in PROK2 mRNA expression in lung at 20 mg/kg,iv administrated qd for 2 days by qRT-PCR analysis. Conditions: time 2.0 day. Format: functional, organism-based. In a few lines: (§4)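 Day 19 after 4T1 implantation, mice randomised into five groups; iv vehicle or 20 mg/kg plus ip C12-iE-DAP (50 μg/mouse) and MDP (100 μg/mouse) once daily for 2 days; killed after 48 h; lung mRNA for MMP8, MMP9, PROK2, S100A8, S100A9 and IL-1β by qPCR; mean ± SEM.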
A general note: In qPCR the cycle at which signal appears reflects the starting amount.

For data set [25], the system named is 4T1. The data set is described as follows: Antitumor activity against mouse 4T1 cells implanted in BALB/c mouse assessed as decrease in S100A9 mRNA expression in lung at 20 mg/kg,iv administrated qd for 2 days by qRT-PCR analysis. The class given is functional, organism-based. Conditions: time 2.0 day. The method in brief: as §4
Data set [26] concerns 4T1. The data set is described as follows: Antitumor activity against mouse 4T1 cells xenografted with BALB/c mouse assessed as decrease in tumor volume at 5.7 mg/kg,iv administrated once per week for 4 weeks. The class given is functional, organism-based. In a few lines: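 4T1 cells injected into mammary fat pads of BALB/c mice. Dosing iv once per week for 4 weeks, saline vehicle; single-agent arms were given alone or with the peptide component (5b or 6). Endpoints were body weight, tumour volume, tumour weight, lung metastatic nodule count and lung metastasis score. Mean ± SEM, n = 10; ANOVA and Student's t test.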

Data set [27] is described as follows: Toxicity in BALB/c mouse injected with mouse 4T1 cells assessed as body weight loss at 5.7 mg/kg,iv in presence of compound 6 administrated once per week for 4 weeks. Format: organism-based. As to conditions: in vivo, 672 h.
Data set [28] can be described thus: Toxicity in BALB/c mouse xenografted with human HCT-116 cells assessed as body weight loss at 5.7 mg/kg,iv administrated once per week for 3 weeks. Conditions: in vivo, 504 h. Format: organism-based. The method in brief: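 Nude BALB/c nu/nu mice received subcutaneous human tumour cells into the right flank. Dosing started at mean tumour volume of 100–120 mm3, iv once weekly for 3 weeks; the taxane arm was an equimolar control. Body weight and overt side effects were monitored. Mean ± SEM, n = 8.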
A general note: In xenograft studies the graft and the host belong to different species.

The test system of data set [29] is 4T1. The data set is described as follows: Antitumor activity against mouse 4T1 cells implanted in BALB/c mouse assessed as decrease in lung MMP2 expression level at 5.7 mg/kg,iv administrated once per week for 4 weeks by western blot assay. Format: functional, organism-based. In a few lines:
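4T1 cells injected into mammary fat pads of BALB/c mice. Saline vehicle or test article given iv once weekly for 4 weeks. Spleen, lung and tumor lysates immunoblotted for MMP2/MMP9 with β-actin as loading control. Bands averaged over five mice per group, representative of two independent experiments.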

Data set [30] relates to 4T1. In words: Antitumor activity against mouse 4T1 cells implanted in BALB/c mouse assessed as decrease in lung injury at 5.7 mg/kg,iv administrated once per week for 4 weeks in presence of MDA-205 by H and E staining based assay. The class given is functional, organism-based. The method in brief:
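BALB/c mice bearing orthotopic mammary fat pad 4T1 tumors, dosed iv weekly for 4 weeks with saline vehicle as control. Lung sections stained with hematoxylin and eosin and examined by light microscopy at 40× for metastasis, inflammatory infiltration and alveolar wall thickening.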

By Cmax is commonly meant the maximum level reached in the sampled fluid or tissue. Broadly, the clearance is a measure of how efficiently the substance is removed, as volume per time. The term half-life denotes how long it takes for the measured level to halve. The MRT inf is the average time that molecules of a dose stay in the body. What is called AUC(0-inf) is total exposure, with the tail of the curve extrapolated. As a reminder, the AUC(0-t) is exposure summed from dosing to a finite time, without extrapolation to infinity. As a reminder, the Tmax is the time from dosing to the highest level. In general, pIC50 refers to the IC50 on a negative log10 scale, so that one unit is a factor of ten.

With `CC(=O)O[C@@]12CO[C@@H]1C[C@H](O)[C@@]1(C)C(=O)[C@H](O)C3=C(C)[C@@H](OC(=O)[C@H](OC(=O)CCC(=O)NCCCC[C@H](NC(=O)CC[C@@H](NC(=O)[C@H](C)NC(=O)/C=C/c4ccc(F)cc4Cl)C(N)=O)C(=O)O)[C@@H](NC(=O)OC(C)(C)C)c4ccccc4)C[C@@](O)([C@@H](OC(=O)c4ccccc4)[C@H]21)C3(C)C`, the results for the Drug uptake result in data set [1] and in data set [3] were “Not Active” and 1%, respectively. Also, the Cmax in [2] was 140 nM; in [20], 62.5 µg/mL. In data set [4], the fraction unbound at 4 h was 0.007. For the same molecule, the Vd in [5] was 0.075 L/kg; in data set [6] it was 0.083 L/kg; in data set [7] it was 0.076 L/kg. Further, the clearance in data set [8] is 2.97 mL/min/kg. Besides, the half-life is 35.5 min in data set [9] and 21.4 min in [10]. Also, the figures for the MRT inf in data set [11] and in data set [12] were 37.9 min and 22.5 min, respectively. Also, the figures for the AUC(0-inf) in data set [13], in [14] and in data set [15] were 17300 ng·h/mL, 1640 ng·h/mL and 4330 ng·h/mL, respectively. Besides, the AUC(0-t) at 24 h was 17200 ng·h/mL in data set [16] and 39300 ng·h/mL in [17]. For the same molecule, the Tmax in data set [18] and in data set [19] was 30 min in each case. For the same molecule, in data set [21], the Activity entry was “Non-Toxic”. Further, in data set [22], the Stability entry is “Stable”. In addition, the pIC50 in the data set on MDA-MB-468, in the data set with A549 and in the data set on MDA-MB-435 was 7.79 throughout. Moreover, in [23], the NOAEL was 6 mg/kg. For the same molecule, the outcome in the data set on 4T1 [24] and in the data set with 4T1 [25] was Active.

On to `CC(=O)O[C@@]12CO[C@@H]1C[C@H](O)[C@@]1(C)C(=O)[C@H](O)C3=C(C)[C@@H](OC(=O)[C@H](O)[C@@H](NC(=O)OC(C)(C)C)c4ccccc4)C[C@@](O)([C@@H](OC(=O)c4ccccc4)[C@H]21)C3(C)C` [DOCETAXEL ANHYDROUS], for which the outcome in the data set with 4T1 [26] and in the data set on 4T1 [30] was Active. Besides, the Activity result in [27] and in [28] was “Non-Toxic” each time. Further, in the data set on 4T1 [29], the result was inactive.
